Screening data from PubChem BioAssay.
Shown are actives, neighbours in structure and some others; about 1.6% of the full set was active somewhere.
HTRA1 inh: HTRA1 (human) protease inhibition; Q92743; recombinant HTRA1, FP-rhodamine activity-based probe, fluorescence polarization; AID 504803; 340,000 tested, 0.5% active; inhibition, % at 5.96 µM; in the data active means inhibition above about 36%;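 further: 0% = enzyme with DMSO and 100% = wells lacking enzyme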
TCR-CD3 inh: human TCR-CD3 binding inhibition. TAMRA-labeled TCR probe fluorescence, biochemical. inhibition, % at 9.4 µM. 360,000 tested, 0.37% active. AID 651800;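 further: recombinant mutant TCR 2C K166C tagged with TAMRA read by polarization; 0% = receptor in buffer alone and 100% = receptor with positive control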
SIAE primary: blocks human sialic acid acetylesterase; SIAE FP-Rh probe binding, fluorescence polarization; inhibition, % at 9.66 µM; 370,000 tested, 0.69% active;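 active means inhibition above a cutoff: mean of compounds within the control limits plus 3 SD of those, cut at about 17% in these data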;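 further: 0% = plate median of compound wells and 100% = probe without SIAE protein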
ABHD4 inh: inhibitors of mouse ABHD4; purified mABHD4, FP-Rh probe fluorescence polarization; 370,000 tested, 0.54% active; inhibition, % at 8.92 µM;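 active means inhibition exceeding the mean over every tested compound plus 3 SD, cut at about 30% in these data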;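 further: 0% = plate median of compound wells and 100% = S159A mutant with DMSO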
Target sequence (Q8VD66 whole entry, looked up): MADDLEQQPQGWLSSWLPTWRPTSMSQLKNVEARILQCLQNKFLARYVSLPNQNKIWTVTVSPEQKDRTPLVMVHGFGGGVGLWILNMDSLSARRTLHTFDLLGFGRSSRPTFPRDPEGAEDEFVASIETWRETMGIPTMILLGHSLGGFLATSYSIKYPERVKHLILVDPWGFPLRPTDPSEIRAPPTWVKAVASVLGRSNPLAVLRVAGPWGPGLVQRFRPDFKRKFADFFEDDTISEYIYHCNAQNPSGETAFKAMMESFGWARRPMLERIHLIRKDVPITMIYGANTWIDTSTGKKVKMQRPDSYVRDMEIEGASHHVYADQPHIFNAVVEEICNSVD
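Assay system: Wild-type mouse ABHD4 protein | Medium: HEPES pH 7.0 buffer, 150 mM NaCl, 0.01% Pluronic F-127 | Incubation: Enzyme–compound pre-incubation 45 min, then probe 60 min, both 25 °C | Technique: Fluorescence polarization with parallel and perpendicular emission, 525/598 nm | Evaluation: % inhibition of FP-Rh probe binding versus controls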
DAGLB inh: diacylglycerol lipase beta (human) inhibition; Q8NCG7; HEK293T DAGLB membrane lysate, EnzChek fluorogenic substrate; inhibition, % at 5.17 µM; 340,000 tested, 0.059% active; in the data active means inhibition above about 34%;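 further: 0% = enzyme with vehicle and 100% = wells lacking enzyme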
BSA TAMRA ctr: counter-screen for TCR-CD3 interaction inhibitors: BSA probe; shares compounds with TCR-CD3 inh; TAMRA-labeled BSA probe fluorescence counterscreen; inhibition, % at 9.4 µM; 1,200 tested, 10% active; AID 652035; in the data active means inhibition above about 23%;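 further: 0% = buffer low control and 100% = reference high control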
TCR-CD3 inh conf: TCR-CD3 interaction inhibition, confirmation; shares compounds with TCR-CD3 inh; TAMRA-labeled TCR probe fluorescence binding assay; inhibition, % at 9.4 µM; 1,200 tested, 48% active
Active calls of the source: *; x = no result given; ! = not active in a repeat. Unless noted, no stated cut-off is given here; in the data, active means inhibition above about 19%; inactive means the rest.

SMILES | HTRA1 inh | TCR-CD3 inh | SIAE primary | ABHD4 inh | DAGLB inh | BSA TAMRA ctr | TCR-CD3 inh conf
Nc1sc2c(c1C(=O)NCCc1ccccc1)CCC2 | 0 | 0 | 6 | 4 | 5 | x | x
CNC(=S)NNC(=O)c1cccn(Cc2cccc(Cl)c2)c1=O | -1 | 22* | 9 | 13 | 1 | -9 | 27*
Cc1cccc(C(=O)Nc2c(-c3ccccc3)nc3ncccn23)c1 | x | x | -6 | -1 | x | x | x
O=C(NNC(=O)c1cc2ccccc2cc1O)Nc1ccc(F)cc1F | 18 | 20* | 9 | 1 | 4 | 5 | 19*
COc1ccc(N2CC(C(=O)N3CCOCC3)CC2=O)cc1 (stereo not drawn) | 2 | -1 | 8 | -8 | 1 | x | x
COc1ccccc1CCC[C@@H](CCS(=O)(=O)C(C)C)CC1CCCCC1 | x | x | 1 | -4 | x | x | x
CNC(=S)NNC(=O)c1cccn(Cc2ccc(Cl)c(Cl)c2)c1=O | -10 | 22* | 10 | 16 | 2 | 1 | 27*
COc1ccc(NC(=O)NNC(=O)c2cc3ccccc3cc2O)cc1 | 1 | 25* | 5 | -2 | 4 | -8 | 22*
COc1ccc(NC(=O)CSc2sc3c(O)cc(=O)[nH]c3c2C#N)c(OC)c1 | -7 | 29* | -4 | 5 | 4 | -6 | 20*
CC1CCc2c(C(=O)OCC(=O)Nc3cccc(S(=O)(=O)N4CCCCCC4)c3)csc2C1 (stereo not drawn) | -25 | 32* | -5 | -21 | -10 | 3 | 7
NC(=Nc1cccc(F)c1)NC(=O)OCc1ccccc1 | x | x | -4 | 0 | x | x | x
O=C(CCc1ccccc1)N[C@H]1[C@@H](OC(=O)C2CC2)CCC[C@@]12C(=O)N(Cc1ccccc1)c1ccccc12 | x | x | -5 | -7 | x | x | x
COc1ccc(OCc2cc(C(=O)N[C@H]3CCCCNC3=O)no2)c(Cl)c1 | 1 | 21* | 2 | -1 | 1 | 1 | 0
O=C(NNC(=O)c1ccccc1O)c1ccc(Br)cc1 | 24 | 23* | 3 | 4 | 4 | -4 | 21*
CCc1ccc(Cn2c(=O)n(Cc3ccc(C(=O)NCCCOC)cc3)c(=O)c3ccccc32)cc1 | x | x | -1 | 1 | x | x | x
COC(=O)c1cccc(/C=N/NC(N)=S)c1O | 11 | 34* | 15 | 0 | -5 | -25 | 4
COCC(=O)NNC(=O)c1ccccc1OC | 2 | 6 | 0 | 2 | -1 | x | x
COC(=O)[C@]12C[C@H](CC(=O)NCc3cccc(C(F)(F)F)c3)C(=O)N(Cc3ccco3)C1=C[C@H](COCc1ccccc1)O[C@@H]2C | x | x | 2 | 4 | x | x | x
CN(C)S(=O)(=O)c1cccc(NC(=S)NNC(=O)c2cc3ccccc3cc2O)c1 | 25 | 23* | -14 | -26 | 12 | -11 | 13
CCc1ccccc1NC(=O)NNC(=O)c1ccc2ccccc2c1O | 18 | 26* | 16 | 11 | 4 | -4 | 22*
Cc1onc(C(=O)N2CCN(C(c3ccccc3)c3ccccc3)CC2)c1Br | x | x | 1 | 1 | x | x | x
COC(=O)COc1ccc(C(C2C(=O)CC(C)(C)CC2=O)C2C(=O)CC(C)(C)CC2=O)cc1 | 2 | 20* | -1 | 0 | -1 | 1 | 3
CCN(CC)c1ccc(/C=c2\sc3nc4ccccc4n3c2=O)c(O)c1 | -9 | 28* | 4 | 25 | -15 | 28* | 21*
Cc1cc(OCC(C)CN2CCC(C(O)(c3ccccc3)c3ccccc3)CC2)ccc1Br (stereo not drawn) | x | x | -4 | 18 | x | x | x
CC1=Nc2ccccc2/C1=C/c1nc(-c2ccc(C)s2)oc1O | 21 | 19* | -18 | 15 | -17 | 20 | 3
SMILES | HTRA1 inh | TCR-CD3 inh | SIAE primary | ABHD4 inh | DAGLB inh | BSA TAMRA ctr | TCR-CD3 inh conf
C[C@@H]1/C=C/CC(=O)N2[C@H](CC(=O)N[C@@H]1c1ccccc1)C[C@@H](C)[C@H]2c1ccccc1 | x | x | 5 | -2 | x | x | x
Cc1cc(C(=O)N/N=C/c2cccc([N+](=O)[O-])c2O)n[nH]1 | 1 | 29* | 5 | 15 | 2 | -8 | 9
O=C(O)c1cccc(-n2cccc2/C=C2/NC(=O)N(c3ccc(Cl)cc3)C2=O)c1 | 11 | 36* | -2 | 4 | 6 | -11 | 31*
COC(=O)[C@]12C[C@H](CC(=O)NCCC(C)C)C(=O)N(Cc3ccc4c(c3)OCO4)C1=C[C@H](COCc1ccccc1)O[C@@H]2C | x | 7 | 2 | -6 | x | x | x
NC(=O)c1ccc(NC(=O)COC(=O)c2c3c(nc4ccccc24)/C(=C\c2cccs2)CCC3)cc1 | -42 | 20* | -71 | -45 | -1 | -9 | -3
Cc1ccc2nc(C)cc(SCC(=O)N/N=C/c3ccco3)c2c1 | -13 | 19* | 0 | 9 | -6 | 0 | 4
CCN(CC)C(=O)CSc1ncnc2c(-c3cccs3)nsc12 | -32 | 20* | -5 | 5 | -8 | -4 | 12
CC1(c2nnnn2Cc2ccccc2)CSCC(=O)N1Cc1cccs1 (stereo not drawn) | x | x | -2 | -1 | x | x | x
CCOC(=O)N1C(=O)C[C@](Sc2ccc(OC)cc2)(C(=O)N2CCOCC2)[C@H]1c1ccc(OC)cc1 | x | x | 0 | -2 | x | x | x
Cc1ccc(NC(=O)C2CCN(C(=O)c3ccccc3C)CC2)cc1 | 6 | -5 | 2 | 8 | -1 | x | x
Cc1ccc(Nc2nc(-c3ccc(F)cc3)cs2)nc1 | -7 | 1 | -5 | 7 | -3 | x | x
COc1cccc2c(SCC(=O)N/N=C/c3ccc(O)c(O)c3)cc(C)nc12 | x | 45* | 5 | 29 | x | -14 | 79*
O=C1NNC(=O)C1c1ccccc1 | 6 | 35* | 0 | 3 | -4 | 1 | 9
Brc1ccc(-c2nn3c(-c4ccccn4)nnc3s2)o1 | 12 | 30* | 7 | 4 | 0 | 1 | 12
Cc1ccccc1C1CCC2(CC1)CCN(CC[C@@H](O)c1ccccc1)C2=O (stereo partly drawn) | x | x | -3 | -14 | x | x | x
CCN(CC)c1ccc(/C=N/NC(=O)CCC(=O)NCc2ccccc2)c(O)c1 | 20 | -3 | 8 | 14 | 4 | x | x
COCc1[nH]nc2c1C(c1cccc(C(F)(F)F)c1)N(c1ccc(OC)cc1)C2=O (stereo not drawn) | x | 7 | 1 | -1 | x | x | x
O=C(C(=O)N1CCN(S(=O)(=O)c2ccccc2)CC1)c1cccc(C(F)(F)F)c1 | x | 3 | 3 | -1 | x | x | x
Nc1c(/C=C2/C=CC(=O)C(O)=C2)c(=O)nc2sc(CC(=O)N3CCCCC3)nn12 | 14 | 26* | 1 | 5 | 5 | -19 | 42*
CC(C)c1ccc(NC(=O)OC2CCC23CCC(c2ccccc2)CC3)cc1 (stereo not drawn) | x | x | -3 | -5 | x | x | x
CCOc1cc(C2C(C#N)=C(N)OC3=C2C(=O)CC(C)(C)C3)cc([N+](=O)[O-])c1O (stereo not drawn) | 3 | -5 | 5 | 3 | 4 | x | x
